# Results collected from several papers.
# Effect on: cell growth or viability
SMILES,cell line,method,tested at,time,quantity,result
CC(=O)Nc1cccc(-n2c(=O)n(C3CC3)c(=O)c3c(Nc4ccc(I)cc4F)n(C)c(=O)c(C)c32)c1,SW-620,resazurin,1.56 nM,72 h,viability,56.3%
C[C@H](Nc1ccc2c(c1)OCCn1cc(N3C(=O)OC[C@H]3C(F)F)nc1-2)C(N)=O,HCC1954,,,5 days,EC50,108 nM
COc1cc(Nc2nccc(-c3cnn4nc(OC)ccc34)n2)cc(C(F)(F)F)c1,SK-MEL3,ATP luminescence,,,IC50,1600 nM
CN(C)CC[C@@H](c1ccc(Cl)cc1)c1ccccn1,FaDu,,,72 h,IC50,> 20000 nM
COc1cccc2c1C(=O)c1c(O)c3c(c(O)c1C2=O)C[C@@](O)(C(=O)CO)C[C@@H]3O[C@H]1C[C@H](N)[C@H](O)[C@H](C)O1,SUM159,MTT,,48 h,IC90,> 20 µM
CC[C@@]1(O)C(=O)OCc2c1cc1n(c2=O)Cc2cc3ccccc3nc2-1,P388,MTT,,96 h,IC50,4 nM
C[C@]12CC[C@@H]3c4ccc(O)cc4CC[C@H]3[C@@H]1CC[C@@H]2O,CAPAN-1,ATP luminescence,,72 h,EC90,213 µM
O=C(O)c1ccc(CN2CCC(CN[C@@H]3C[C@H]3c3ccccc3)CC2)cc1,TF-1a,resazurin,,96 h,EC50,76.4 nM
CC(C)C[C@H](NC(=O)[C@H](Cc1ccccc1)NC(=O)c1cnccn1)B(O)O,SAOS-2,ATP luminescence,,,IC50,25 nM
C/C(=N\NC(=O)c1cccc(S(=O)(=O)N2CCN(C)CC2)c1)c1cc(Cl)ccc1O,TF-1a,resazurin,,96 h,EC50,1260 nM
Nc1ccn([C@@H]2O[C@H](CO)[C@@H](O)[C@@H]2O)c(=O)n1,FaDu,CCK-8,40 nM,96 h,inhibition,50%
